Measurements taken from PMC10694180 (Heliyon, 2023).
Entries after “also recorded” stand apart in the source; their conditions may differ. Where two headings read alike, the source gives them in different places. Each block holds one compound with its values, some of them ahead of it.

Key:
[1] = test system: hypoxia induced ID8 mouse ovarian epithelial cell line; test: MTT assay, hypoxia induced ovarian cancer cell line ID8; format: cell-based; conditions: for inhibition of cell proliferation: ID8 cells, 50 μM concentration; for IC50: 72 h
Outline: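 Hypoxia-induced mouse ID8 ovarian epithelial cells were seeded in 96-well plates and exposed to test compound or control. MTT was added 72 h after drug addition, and the resuspended formazan was read by absorbance. Growth inhibition (%) = [1 − (A/B)] × 100, where A is treated wells and B is control wells; n = 3.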

[2] = target: Hypoxia-inducible factor 1-alpha (HIF-1α) (Mus musculus, UniProt Q61221); test: Quantitative HIF-1α inhibitory assay; format: cell-based; conditions: ELISA, cell extracts, 50 μM concentration (Fig. 3)
Outline: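 Mouse HIF-1α quantified with a simple-step ELISA kit run per the manufacturer. Cell lysate concentrates from fresh material were added to wells coated with double-stranded DNA carrying HIF-1α-binding HREs. Bound HIF-1α was detected with a primary mouse anti-HIF-1α antibody and a labelled secondary anti-mouse antibody, and absorbance was read at 450 nm.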

[3] = Solubility data of synthesized compounds; format: physicochemical; conditions: solvents: DMSO, ethanol, ethanolic water
[4] = read-out: IC50 (μM), viability of Ovarian cancer cell lines ID8, hypoxia induced ID8, MTT, n = 3
[5] = Mus musculus, Epithelial cell, read-out: IC50 (μM), viability of Ovarian cancer cell lines ID8, hypoxia induced ID8, MTT, 72 h, n = 3

Sequence of Hypoxia-inducible factor 1-alpha (HIF-1α) (Q61221 whole entry): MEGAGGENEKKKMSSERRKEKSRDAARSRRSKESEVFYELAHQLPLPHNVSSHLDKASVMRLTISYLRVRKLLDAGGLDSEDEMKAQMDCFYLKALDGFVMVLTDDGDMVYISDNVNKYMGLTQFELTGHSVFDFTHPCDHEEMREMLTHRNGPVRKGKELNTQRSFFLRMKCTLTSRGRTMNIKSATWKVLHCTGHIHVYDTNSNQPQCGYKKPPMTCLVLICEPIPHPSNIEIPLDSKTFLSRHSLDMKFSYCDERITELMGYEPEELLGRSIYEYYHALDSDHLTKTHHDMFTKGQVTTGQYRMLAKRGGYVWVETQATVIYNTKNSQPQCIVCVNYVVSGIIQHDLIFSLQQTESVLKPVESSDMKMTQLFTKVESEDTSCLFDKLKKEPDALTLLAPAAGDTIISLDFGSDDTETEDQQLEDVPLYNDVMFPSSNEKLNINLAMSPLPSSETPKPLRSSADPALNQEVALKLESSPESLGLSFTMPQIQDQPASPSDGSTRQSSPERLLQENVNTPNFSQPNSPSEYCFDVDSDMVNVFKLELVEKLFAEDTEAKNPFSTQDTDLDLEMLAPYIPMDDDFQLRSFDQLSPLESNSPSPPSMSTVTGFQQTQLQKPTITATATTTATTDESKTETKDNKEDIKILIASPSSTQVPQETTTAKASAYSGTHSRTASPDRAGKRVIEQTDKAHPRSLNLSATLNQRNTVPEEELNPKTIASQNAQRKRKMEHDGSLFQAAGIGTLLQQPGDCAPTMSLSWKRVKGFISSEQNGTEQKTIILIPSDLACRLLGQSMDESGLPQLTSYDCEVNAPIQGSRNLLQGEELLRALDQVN

Structure (SMILES): N.N.[Cl][Pt][Cl] [Cisplatin, reference compound]
inhibition of cell proliferation [1]: 60%
IC50 [1, 4]: 8.5 ± 0.23 µM
IC50 ([1]; read-out: IC50 (μM), viability of Ovarian cancer cell lines ID8, hypoxia induced ID8, MTT, n = 3, listed as cisplatin): 8.5 µM

Structure (SMILES): O=C(CN1CCCC1)N1CCOCC1 [Compound 1b, 1-(morpholin-4-yl)-2-(pyrrolidin-1-yl) ethanone]
IC50 [1, 5]: 14.8 ± 0.7 µM

Structure (SMILES): O=C(CNc1ccccn1)N1CCOCC1 [Compound 1c, 1-(morpholin-4-yl)-2-(pyridin-2-ylamino) ethanone]
inhibition of HIF-1α [2]: significant inhibitory effects; also recorded: optimal activity; also recorded: promising activities
IC50 [1, 5]: 15.7 ± 0.64 µM

Structure (SMILES): COc1ccc(NCC(=O)N2CCOCC2)cc1 [Compound 1e, 2-[(4-methoxyphenyl)amino]-1-(morpholin-4-yl)ethanone]
IC50 [1, 5]: 26.4 ± 0.72 µM

Structure (SMILES): O=C(COc1ccccc1)N1CCOCC1 [Compound 1g, 1-(morpholin-4-yl)-2-phenoxyethanone]
solubility [3]: only soluble in DMSO
IC50 [1, 5]: 146.1 ± 0.56 µM

Structure (SMILES): O=C(CNc1nnc(-c2ccccc2)o1)N1CCOCC1 [Compound 1l, 1-(morpholin-4-yl)-2-[(5-phenyl-1,3,4-oxadiazol-2-yl)amino] ethanone]
IC50 [1, 5]: 15.6 µM
inhibition at 50 µM ([1]; Mus musculus, ID8, read-out: inhibition of cell proliferation): 60%
IC50 [1, 4]: 15.6 ± 0.77 µM

Structure (SMILES): O=C(CSc1nc2ccccc2s1)N1CCOCC1 [Compound 1m, 2-(1,3-benzothiazol-2-ylsulfanyl)-1-(morpholin-4-yl) ethanone]
IC50 [1, 5]: 32.4 ± 0.67 µM

Structure (SMILES): O=C(CNCc1ccccc1)N1CCOCC1 [Compound 1n, 2-(benzylamino)-1-(morpholin-4-yl) ethanone]
solubility [3]: only soluble in DMSO
IC50 [1, 5]: 47.9 ± 0.75 µM

Further lines, with some results ahead:

IC50 [1, 5]: 23.9 ± 0.61 µM
Structure (SMILES): O=C(CN1CCOCC1)N1CCOCC1 [Compound 1a, 1,2-di (morpholin-4-yl) ethanone]

inhibition of HIF-1α [2]: lesser inhibition
IC50 [1, 5]: 25.3 ± 0.82 µM
Structure (SMILES): COc1cccc(NCC(=O)N2CCOCC2)c1 [Compound 1d, 2-[(3-methoxyphenyl)amino]-1-(morpholin-4-yl) ethanone]

IC50 [1, 5]: 158.4 ± 0.66 µM
Structure (SMILES): COc1ccccc1NCC(=O)N1CCOCC1 [Compound 1f, 2-[(2-methoxyphenyl)amino]-1-(morpholin-4-yl) ethanone]

IC50 [1, 5]: 9.4 µM
IC50 [1, 4]: 9.41 ± 0.73 µM
Structure (SMILES): O=C(CNc1ccc(F)cc1)N1CCOCC1 [Compound 1h, 2-[(4-fluorophenyl)amino]-1-(morpholin-4-yl) ethanone]
inhibition of HIF-1α [2]: significant inhibitory effects; also recorded: optimal activity; also recorded: good inhibition
inhibition of cell proliferation [1]: maximum inhibition

IC50 [1, 5]: 11.2 ± 0.22 µM
Structure (SMILES): Cc1ccc(C(C)C)c(OCC(=O)N2CCOCC2)c1 [Compound 1i, 2-[5-methyl-2-(propan-2-yl)phenoxy]-1-(morpholin-4-yl) ethanone]
inhibition of HIF-1α [2]: significant inhibitory effects; also recorded: optimal activity; also recorded: good inhibition
inhibition of cell proliferation [1]: maximum inhibition

solubility [3]: only soluble in DMSO
IC50 [1, 5]: 21.49 ± 0.11 µM
Structure (SMILES): O=C(CNCc1ccc(Cl)cc1)N1CCOCC1 [Compound 1j, 2-[(4-chlorobenzyl)amino]-1-(morpholin-4-yl) ethanone]

IC50 [1, 5]: 64.2 ± 0.88 µM
Structure (SMILES): O=C(CNCc1ccc(F)cc1)N1CCOCC1 [Compound 1k, 2-[(4-fluorobenzyl)amino]-1-(morpholin-4-yl) ethanone]
